High-throughput results: PubChem, several laboratories
Apaf-1 inh = blocks human Apaf-1 apoptosome activity; 0.71% of 330,000 active; inhibition, % at 20 µM; O14727; AID 489030; reconstituted apoptosome caspase-3 activity, DEVD-Rh110 fluorescence; active means inhibition of at least 40% at 20 µM;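 further: plate controls were DMSO wells for no effect and DEVD-CHO caspase inhibitor wells for full effect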
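System: Apoptosome proteins | Medium: Hepes pH 7.5 with detergent and BSA | Also added: Cytochrome c trigger plus (Z-DEVD)2-Rh110 caspase-3 substrate | Incubation: 30 min compound preincubation, 50 min activation, room temperature | Detection: Rhodamine 110 fluorescence at Ex 480/Em 540 nm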
pPAFAH FP inh = inhibitors of human plasma PAF acetylhydrolase (pPAFAH). Q13093. recombinant pPAFAH, FP-rhodamine probe fluorescence polarization. inhibition, % at 3.39 µM. 1.5% of 330,000 active. AID 463082;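 active means inhibition above the mean inhibition across the screen plus 3 SD, cut at about 25% in these data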;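 further: inhibitors block binding of the rhodamine activity-based probe so polarization drops; 0% = enzyme with DMSO and 100% = wells lacking pPAFAH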
PAFAH1B2 inh = PAFAH1B2 (human) inhibition. recombinant PAFAH1B2, FP-rhodamine activity probe, fluorescence polarization. inhibition, % at 3.39 µM. 1.2% of 340,000 active. AID 492953;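 active means inhibition above the mean of all tested compounds plus 3 SD, cut at about 24% in these data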;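 further: 0% = enzyme with DMSO and 100% = wells lacking PAFAH1B2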
Target sequence (P68402 whole entry, looked up): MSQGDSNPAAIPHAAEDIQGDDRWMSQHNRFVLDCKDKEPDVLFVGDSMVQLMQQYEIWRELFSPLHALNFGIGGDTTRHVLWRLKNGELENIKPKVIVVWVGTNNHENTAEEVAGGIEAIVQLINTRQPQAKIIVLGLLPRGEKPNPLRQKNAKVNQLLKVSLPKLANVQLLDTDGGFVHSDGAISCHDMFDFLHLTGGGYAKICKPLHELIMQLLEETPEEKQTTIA
PAFAH2 inh = inhibitors of human PAFAH2; Q99487; recombinant PAFAH2, FP-rhodamine activity probe, fluorescence polarization; inhibition, % at 3.39 µM; 0.99% of 340,000 active;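 active means inhibition above the mean over all tested compounds plus 3 SD, cut at about 30% in these data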;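 further: inhibitors block probe labeling of enzyme so polarization drops; 0% = enzyme with DMSO and 100% = wells lacking PAFAH2 protein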
PAFAH1B3 inh = inhibitors of human PAFAH1B3 | recombinant PAFAH1B3, FP-rhodamine probe, fluorescence polarization | inhibition, % at 3.39 µM | 0.28% of 340,000 active;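 active means inhibition above the screen-wide average of all tested compounds plus 3 SD, cut at about 25% in these data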;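 further: 0% = enzyme with DMSO only and 100% = wells lacking PAFAH1B3 protein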
Target sequence (Q15102 whole entry, looked up): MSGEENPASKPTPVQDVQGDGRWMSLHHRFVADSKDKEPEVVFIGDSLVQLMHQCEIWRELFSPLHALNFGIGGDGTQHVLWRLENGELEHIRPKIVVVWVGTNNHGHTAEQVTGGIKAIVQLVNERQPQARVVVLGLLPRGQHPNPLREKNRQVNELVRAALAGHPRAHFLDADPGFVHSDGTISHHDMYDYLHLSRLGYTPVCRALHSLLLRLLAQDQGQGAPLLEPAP
* = called active by the depositor; x = no result shown. Rows were chosen to be rich in hits. Some 3.1% of all compounds tested hit in one or more screens of this group.

SMILES | Apaf-1 inh | pPAFAH FP inh | PAFAH1B2 inh | PAFAH2 inh | PAFAH1B3 inh
CC1CCCC(NC(=O)COC(=O)Cc2ccc(Cl)cc2)C1C (configuration not stated) | 5.8 | 28.1* | 20.4 | 15.9 | 15.2
N#Cc1ccc(NC(=O)COC(=O)CCNS(=O)(=O)c2ccccc2)cc1 | 6.1 | 28.5* | 4.6 | 0.6 | 2.2
O=S(=O)(/N=C(/c1ccccc1)N1CCOCC1)c1ccc(F)cc1 | 7.8 | -1.1 | 5.0 | 0.8 | 5.4
COc1cc(C(C)=O)ccc1OCC(=O)N(CCC1=CCCCC1)c1c(N)n(Cc2ccccc2)c(=O)[nH]c1=O | 9.1 | 6.5 | -4.6 | -5.1 | 5.1
Cc1ccc(CN2CCN(C(=O)CC(C)C)CC2)cc1 | 5.2 | -3.4 | 2.1 | -2.3 | 4.0
COc1ccccc1NC(=O)COC(=O)CCC1CCCC1 | 11.2 | 29.1* | 4.5 | 17.9 | 7.8
COc1ccccc1C(=O)NCCN1CCN(c2ccccc2)CC1 | 2.5 | -1.7 | 3.2 | -4.5 | 15.2
N/C(=N\OC(=O)CCC1CCCCC1)c1ccc([N+](=O)[O-])cc1 | 21.7 | 9.4 | 24.7* | 20.3 | 2.3
COC(=O)c1cc(C)sc1NC(=O)CN1CCN(C(=O)c2ccco2)CC1 | 14.9 | -0.5 | -1.3 | 4.4 | 16.1
CN(C)Cc1c(C(=O)N/N=C/CCc2ccccc2)nnn1-c1nonc1N | 10.5 | 1.4 | 4.4 | 6.9 | 5.1
Cc1ccc(S(=O)(=O)N2[C@@H](c3cccc(Cl)c3)C(C(=O)O)=CC[C@H]2c2cccs2)cc1 | 17.9 | -4.0 | 26.7* | 7.3 | 7.0
O=C(O)c1ccccc1C1=Nc2ccc(O)cc2Oc2cc(O)ccc21 | -4.7 | 27.8* | 9.0 | -73.2 | 7.7
O=C(NCc1ccccc1)C1(c2cccc(F)c2)CCCC1 | 8.6 | -4.5 | 26.2* | 9.7 | 6.9
Cc1ccc(NS(=O)(=O)c2ccc(CCC(=O)NCCCOC(C)C)cc2)cc1 | -5.3 | 25.6* | 3.9 | 2.1 | 5.6
O=C1c2ccc(Cl)cc2S(=O)(=O)c2cccc(C(=O)N3CCN(c4ccc(Cl)cn4)CC3)c21 | 21.8 | 8.0 | 3.6 | 0.0 | 1.6
O=C(Nn1cnnc1)c1cc(-c2ccccn2)nc2ccccc12 | 0.7 | -0.4 | 2.1 | 1.2 | 10.6
CCNC(=S)NNC(=O)c1cc(-c2cccc(C)c2)nc2ccccc12 | 6.0 | 22.5 | 31.9* | -2.5 | 0.1
Cc1cccc(/C=C2/Sc3ccc(C(=O)NCCCN4CCOCC4)cc3NC2=O)c1 | 17.4 | 26.5* | 7.8 | -13.7 | -5.3
COc1cc(C(=O)NCc2ccc(S(N)(=O)=O)cc2)ccc1OCC(=O)N1CCOCC1 | -2.2 | 3.3 | 0.9 | 1.1 | 10.2
CCOC(=O)Cc1csc(NC(=O)c2ccc3ncsc3c2)n1 | -8.4 | 2.1 | 7.9 | -6.8 | 5.2
Cc1cccc(CN2C(=O)/C(=C\c3ccc(C(=O)NCCCN4CCN(C)CC4)cc3)Oc3ccccc32)c1 | 52.5* | -9.4 | -2.3 | -9.8 | 4.7
Cc1[nH]c(N=Nc2ccccc2)nc1N=Nc1ccccc1 | 12.6 | 25.4* | 4.2 | -2.5 | 3.5
Cc1ccc(/C(C#N)=C\c2ccc(N3CCOCC3)o2)cc1 | -17.0 | 5.8 | 12.4 | 7.4 | 4.6
CCc1ccc2[nH]c3nc(N/N=C/c4ccc(O)cc4O)nnc3c2c1 | -3.6 | 28.5* | 23.1 | 13.7 | 26.1*
C/C(=N/NS(=O)(=O)c1ccc(CC(C)C)cc1)c1ccncc1 | 3.0 | 0.8 | 0.2 | 5.4 | 11.0
SMILES | Apaf-1 inh | pPAFAH FP inh | PAFAH1B2 inh | PAFAH2 inh | PAFAH1B3 inh
C[n+]1c(/C=C/c2ccc(O)cc2)ccc2ccccc21 | 7.0 | -0.4 | -4.0 | -10.7 | 9.1
Cc1ccsc1C(=O)Nc1ccc(OCc2ccccc2)cc1 | 6.4 | 4.9 | 6.6 | -2.0 | 3.0
CCOC(=O)c1cc(C)sc1NC(=O)CN1CCN(C(=O)c2ccco2)CC1 | 21.9 | 26.2* | 0.6 | 4.4 | 5.3
CCOC(=O)C1CCN(S(=O)(=O)c2ccc3[nH]c(=O)c(=O)[nH]c3c2)CC1 | 1.7 | 8.7 | 5.7 | 0.9 | 0.2
Cc1cc(NCCCO)n2nc(-c3cccs3)cc2n1 | -4.5 | 0.6 | 5.0 | -3.8 | 0.5
COc1ccc(Cn2c(C)nc3c(c2=O)c2nc4ccccc4nc2n3Cc2ccco2)cc1 | x | x | -0.8 | 11.8 | -1.8
CCCC1(CCC)NC(=O)N(CC(=O)Nc2ccc(Cl)c(S(=O)(=O)N3CCOCC3)c2)C1=O | 5.7 | 4.0 | 0.8 | 0.8 | 7.9
CC(C)N1CCc2c(sc(NC(=O)c3cc(-c4cccs4)nc4ccccc34)c2C(N)=O)C1 | 61.1* | 10.4 | -0.6 | -0.8 | -1.6
Cc1cc(/C=C\c2ccc3cc(N(C)C)ccc3[n+]2C)c(C)n1-c1ccccc1 | 43.3* | 2.8 | -53.9 | -51.8 | -80.5
